Our source for the IC50, Activity and ΔTm values is ChEMBL document CHEMBL3826876, “Toward the Development of Specific G-Quadruplex Binders: Synthesis, Biophysical, and Biological Studies of New Hydrazone Derivatives” (J Med Chem, 2016).

Activity calls are given as the source filed them. The calls are words filed in the database; no cut-off is given here.

For series [1], the system named is U2OS. As to the kind of experiment: Cytotoxicity against human U2OS cells assessed as cell killing after 24 hrs by MTT assay. The format is functional, cell-based. The gist of the method: (§1)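 U2OS and HCT116 in DMEM with 10% FBS, 1% L-glutamine, seeded at 40000 cells/ml; 24 h later exposed for 1 h or 24 h, then drug-free medium 1-2 days. MTT 1 h at 37 °C, DMSO solubilisation, absorbance 595 nm. IC50 by linear regression; two independent experiments in triplicate, mean ± SE.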
(In general: Tetrazolium dyes change colour on reduction, which living cells bring about.)

In series [2] the test system is U2OS. As to the kind of experiment: Stabilization of nuclear G-quadruplex DNA in human U2OS cells at 2 to 10 uM after 24 hrs by DAPI staining based immunofluorescence assay. It is filed as cell-based. The procedure, abridged:
(§2)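 U2OS seeded at 100000 cells/ml, treated 24 h after seeding for 24 h; fixed methanol:acetic acid 3:1, 0.1% Triton X-100, 2% milk block. Stained with in-house His-purified BG4, anti-FLAG, Alexa 488 anti-rabbit; nuclei DAPI. Per-cell signal as corrected total cell fluorescence; Student's t test.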

A short description of series [3]: Cytotoxicity against human HCT116 cells assessed as cell killing after 24 hrs by MTT assay. It is filed as functional, cell-based. As to conditions: HCT-116, 24 h. The procedure, abridged: as §1
A short description of series [4]: Cytotoxicity against human HCT116 cells assessed as cell killing after 1 hr by MTT assay. The format is functional, cell-based. As to conditions: HCT-116, 1 h. The procedure, abridged: as §1
The test system of series [5] is U2OS. As to the kind of experiment: Cytotoxicity against human U2OS cells assessed as cell killing after 1 hr by MTT assay. The format is functional, cell-based. The gist of the method:
as §1

The nature of series [6]: Binding affinity to synthetic c-KIT1 G-quadruplex DNA assessed as change in melting temperature at 4 mol equiv in presence of 100 mM KCl buffer by circular dichroism spectroscopic analysis. The gist of the method: (§3)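 CD melting, 20-100 °C at 1 °C/min, signal at 264 (parallel), 290 (antiparallel) or 280 nm (duplex). G4 DNA 10 µM or duplex 15 µM, folded by heating at 90 °C 5 min and slow cooling, in 10 mM potassium phosphate (c-kit1, Tel23, Tel26) or lithium phosphate (Tel23-p, ds12) pH 7.0 with 100 mM KCl. Ligand 4 equiv; Tm by curve fit, ΔTm vs DNA alone; duplicate average.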

The nature of series [7]: Effect on synthetic c-KIT1 G-quadruplex DNA topology at 4 mol equiv by circular dichroism spectroscopic analysis. The procedure, abridged:
(§4)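 CD spectra at 20 °C, 230-360 nm, 3 scans averaged, baseline subtracted; 10 µM G4 or 15 µM duplex in potassium- or lithium-phosphate pH 7.0 buffers with 100 mM KCl (c-kit2, c-myc: 5 mM potassium phosphate, 20 mM KCl); ligand 4 molar equiv added to folded DNA from 6 mM DMSO stock.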
A general note: CD spectra are sensitive to the conformation of chiral molecules.

The next series is filed under the species Homo sapiens. As to the kind of experiment: Binding affinity to human 5'-FAM/3'-TAMRA labeled telomere 21 G-quadruplex DNA assessed as increase in melting temperature by FRET assay. The gist of the method:
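FRET melting screen in 60 mM potassium cacodylate pH 7.4, labelled probe 400 nM annealed at 85 °C for 10 min; ligands at various concentrations up to 20 µM, diluted from 10 mM DMSO stock via 10 mM HCl. Excitation 450-495 nm, emission 515-545 nm, 30-100 °C in 0.5 °C steps with 30 s hold; ΔTm by curve fitting, triplicate.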

Series [8] is described as follows: Induction of parallel G-quadruplex formation in synthetic unfolded c-KIT2 DNA assessed as increase in molar ellipticity after 10 mins in absence of metal cation by circular dichroism titration method. The procedure, abridged:
(§5)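 CD titration without metal ions: unfolded oligonucleotide 12-15 µM in 50 mM Tris; ligand added in 0.5 equiv steps, spectrum recorded 10 min after each addition at 20 °C, 230-360 nm, 3 scans averaged.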

The nature of series [9]: Binding affinity to synthetic telomere 23 parallel G-quadruplex DNA assessed as change in melting temperature at 4 mol equiv in presence of 100 mM KCl buffer by circular dichroism spectroscopic analysis. The gist of the method: as §3
Series [10] can be described thus: Induction of G-quadruplex formation in synthetic unfolded telomere 23 DNA assessed as increase in molar ellipticity after 10 mins in absence of metal cation by circular dichroism titration method. The procedure, abridged:
as §5

Series [11] can be described thus: Binding affinity to synthetic telomere 26 G-quadruplex DNA assessed as change in melting temperature at 4 mol equiv in presence of 100 mM KCl buffer by circular dichroism spectroscopic analysis. The procedure, abridged: as §3
A short description of series [12]: Effect on synthetic telomere 26 G-quadruplex DNA topology at 4 mol equiv by circular dichroism spectroscopic analysis. The gist of the method: as §4
Series [13] can be described thus: Binding affinity to 5'-FAM/3'-TAMRA labeled c-KIT2 G-quadruplex DNA (unknown origin) assessed as change in melting temperature at 4:1 ligand:DNA ratio in presence of 20 mM KCl buffer by FRET assay. The gist of the method: (§6)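 FRET melting of FAM/TAMRA-labelled G4 oligos (400 nM, annealed 85 °C 10 min) with ligand at 4 equiv, same buffers as CD (20 mM KCl for c-kit2 and c-myc; 100 mM KCl for telomeric parallel form, annealed at high concentration). Excitation 450-495 nm, emission 515-545 nm, read every 0.5 °C over 30-100 °C; ΔTm by curve fit; duplicate runs averaged.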

Series [14] in a line: Effect on synthetic c-MYC G-quadruplex DNA topology at 4 mol equiv by circular dichroism spectroscopic analysis. The procedure, abridged: as §4
Series [15] is described as follows: Binding affinity to synthetic c-KIT2 G-quadruplex DNA assessed as increase in thermal stability in presence of 20 mM KCl buffer by circular dichroism spectroscopic analysis. The procedure, abridged: (§7)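 CD melting in 5 mM potassium phosphate, 20 mM KCl, 10 µM folded G4, heated 20-100 °C at 1 °C/min; ligand:DNA ratios 1:1, 2:1 and 4:1 compared; Tm from curve fit.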

The nature of series [16]: Binding affinity to synthetic c-MYC G-quadruplex DNA assessed as increase in thermal stability in presence of 20 mM KCl buffer by circular dichroism spectroscopic analysis. The procedure, abridged: as §7
Series [17] can be described thus: Effect on synthetic self-complementary DNA 12-mer duplex topology at 4 mol equiv in presence of K+ ions by circular dichroism spectroscopic analysis. The procedure, abridged:
as §4

A short description of series [18]: Binding affinity to human 5'-FAM/3'-TAMRA labeled telomere 21 parallel G-quadruplex DNA (unknown origin) assessed as change in melting temperature at 4:1 ligand:DNA ratio in presence of 100 mM KCl buffer by FRET assay. The gist of the method: as §6
The nature of series [19]: Binding affinity to synthetic telomere 23 G-quadruplex DNA assessed as change in melting temperature at 4 mol equiv in presence of 100 mM KCl buffer by circular dichroism spectroscopic analysis. The procedure, abridged: as §3
Series [20] is described as follows: Binding affinity to synthetic c-KIT2 G-quadruplex DNA assessed as change in melting temperature at 4 mol equiv in presence of 20 mM KCl buffer by circular dichroism spectroscopic analysis. The procedure, abridged:
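CD melting as for other targets (20-100 °C, 1 °C/min, 10 µM folded G4, ligand 4 equiv), but in 5 mM potassium phosphate with 20 mM KCl; c-kit2 read at 264 nm as parallel G4. ΔTm from fitted Tm, duplicate average.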

The nature of series [21]: Effect on synthetic telomere 23 G-quadruplex DNA topology at 4 mol equiv by circular dichroism spectroscopic analysis. The gist of the method:
as §4

Series [22] in a line: Binding affinity to synthetic self-complementary DNA 12-mer duplex assessed as change in melting temperature at 4 mol equiv in presence of 100 mM KCl buffer by circular dichroism spectroscopic analysis. The gist of the method:
as §3

A short description of series [23]: Induction of parallel G-quadruplex formation in synthetic unfolded c-KIT1 DNA assessed as increase in molar ellipticity after 10 mins by in absence of metal cation circular dichroism titration method. The procedure, abridged:
as §5

Series [24] can be described thus: Effect on preformed synthetic c-MYC parallel G-quadruplex DNA topology in tris buffer after 10 mins by circular dichroism titration method.
A short description of series [25]: Binding affinity to 5'-FAM/3'-TAMRA labeled c-MYC G-quadruplex DNA (unknown origin) assessed as change in melting temperature at 4:1 ligand:DNA ratio in presence of 20 mM KCl buffer by FRET assay. The gist of the method: as §6
A short description of series [26]: Effect on synthetic c-KIT2 G-quadruplex DNA topology at 4 mol equiv by circular dichroism spectroscopic analysis. The gist of the method: as §4
Series [27] can be described thus: Binding affinity to synthetic c-MYC G-quadruplex DNA assessed as change in melting temperature at 4 mol equiv in presence of 20 mM KCl buffer by circular dichroism spectroscopic analysis.
Series [28] in a line: Effect on synthetic telomere 23 parallel G-quadruplex DNA topology at 4 mol equiv by circular dichroism spectroscopic analysis. The procedure, abridged: as §4
For series [29], the system named is U2OS. As to the kind of experiment: Stabilization of nuclear G-quadruplex DNA in human U2OS cells at 10 uM after 24 hrs by DAPI staining based immunofluorescence assay. It is filed as cell-based. The gist of the method: as §2
Series [30] has as its system U2OS. As to the kind of experiment: Cytotoxicity against human U2OS cells assessed as cell death after 24 hrs by FACS analysis. It is filed as cell-based. A general note: A flow cytometer gives signals particle by particle.
Series [31] concerns U2OS. As to the kind of experiment: Cytotoxicity against human U2OS cells assessed as cell death after 24 hrs by microscopic analysis. The format is cell-based.

`O=Cc1c(-c2ccccc2)nc2n1ccc1nc(-c3ccccc3)c(C=O)n12`: the half-maximal inhibitory concentration (IC50) stood at 9.16 µM in the series on U2OS [1], 4.06 µM in [3], 16.8 µM in series [4] and 45.2 µM with U2OS [5]. For the same compound, the result in the series on U2OS [2] was inactive.

As to `C(=N\NC1=NCCN1)/c1c(-c2ccccc2)nc2n1ccc1nc(-c3ccccc3)c(/C=N/NC3=NCCN3)n12`, the ΔTm in series [6] was 1.6 °C; in series [9] it was 10.8 °C; in series [11], -8.9 °C; in [13], more than 20 °C; in series [18], more than 15 °C; in [19], -14 °C. Further, the ΔTm was more than 20 °C in series [20], 1.3 °C in series [22], more than 15 °C in series [25] and more than 15 °C in series [27]. For the same compound, the outcome in series [7], in [10], in series [12], in series [14], in series [17] and in [21] was inactive. Also, the outcome in [24], in series [26] and in series [28] was inactive. Further, the outcome (in the series listed under Homo sapiens; in series [8]) was Active. In addition, the Activity result in series [15], in [16] and in [23] was “Dose-dependent effect” throughout.

Consider `N=C(N)N/N=C/c1c(-c2ccccc2)nc2ccn3c(/C=N/N=C(N)N)c(-c4ccccc4)nc3n12`, for which the ΔTm in [6] is more than 15 °C; in series [9], more than 20 °C; in series [11], -4.5 °C; in series [19], -10 °C; in series [20], more than 20 °C; in [22], 0.1 °C. Also, in series [27], the ΔTm is more than 20 °C. Moreover, the result in series [7], in series [12], in series [14], in series [17], in series [21] and in series [26] was inactive. Also, the outcome in series [28] was inactive. Besides, the outcome in the series filed under Homo sapiens and in the series on U2OS [29] was Active.

On to `Cl.Cl.N=C(N)N/N=C/c1c(-c2ccccc2)nc2n1ccc1nc(-c3ccccc3)c(/C=N/NC(=N)N)n12`, for which the 50% inhibitory concentration (IC50) was 16 µM in the series on U2OS [1], 5.12 µM in series [3], 35.1 µM in series [4] and 101 µM in the series on U2OS [5]. For the same compound, the Activity entry in the series with U2OS [30] and in the series on U2OS [31] was “Non-toxic” in each case.

For orientation: IC50 means the point on the concentration scale where inhibition reaches its midpoint. Broadly, the ΔTm is the change in melting temperature against a reference sample.
